In ChEMBL document CHEMBL1926642, “Relevance of the C-5 position to schweinfurthin induced cytotoxicity” (2011):

Assays:
Format in all cases: functional
[1] = test system: TK-10; assay: Cytotoxicity against human TK10 cells assessed as cell growth at 10 uM after 48 hrs by sulforhodamine B assay relative to control; conditions: TK-10, 48 h, read-out: Activity
[2] = test system: LOX IMVI; assay: Cytotoxicity against human LOXIMVI cells assessed as cell growth at 10 uM after 48 hrs by sulforhodamine B assay relative to control; conditions: read-out: Activity
Procedure, shortened: (§1)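 Compounds went through the NCI 60 cell-line screen, whose current protocol tests first at a single dose.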

[3] = test system: NCI-H522; assay: Cytotoxicity against human NCI-H522 cells assessed as cell growth at 10 uM after 48 hrs by sulforhodamine B assay relative to control; conditions: NCI-H522, 48 h, read-out: Activity; procedure, shortened: as §1
[4] = test system: PC-3; assay: Cytotoxicity against human PC3 cells assessed as cell growth at 10 uM after 48 hrs by sulforhodamine B assay relative to control; conditions: PC-3, 48 h, read-out: Activity; procedure, shortened: as §1
[5] = test system: Malme-3M; assay: Cytotoxicity against human MALME-3M cells assessed as cell growth at 10 uM after 48 hrs by sulforhodamine B assay relative to control; conditions: read-out: Activity; procedure, shortened: as §1
[6] = test system: OVCAR-4; assay: Cytotoxicity against human OVCAR4 cells assessed as cell growth at 10 uM after 48 hrs by sulforhodamine B assay relative to control; conditions: OVCAR-4, 48 h, read-out: Activity; procedure, shortened: as §1
[7] = test system: 786-0; assay: Cytotoxicity against human 786-0 cells assessed as cell growth at 10 uM after 48 hrs by sulforhodamine B assay relative to control; conditions: 786-0, 48 h, read-out: Activity; procedure, shortened: as §1
[8] = test system: COLO 205; assay: Cytotoxicity against human COLO205 cells assessed as cell growth at 10 uM after 48 hrs by sulforhodamine B assay relative to control; conditions: COLO 205, 48 h, read-out: Activity; procedure, shortened: as §1
[9] = test system: EKVX; assay: Cytotoxicity against human EKVX cells assessed as cell growth at 10 uM after 48 hrs by sulforhodamine B assay relative to control; conditions: read-out: Activity; procedure, shortened: as §1
[10] = test system: ACHN; assay: Cytotoxicity against human ACHN cells assessed as cell growth at 10 uM after 48 hrs by sulforhodamine B assay relative to control; conditions: read-out: Activity; procedure, shortened: as §1
[11] = test system: HOP-62; assay: Cytotoxicity against human HOP62 cells assessed as cell growth at 10 uM after 48 hrs by sulforhodamine B assay relative to control; conditions: HOP-62, 48 h, read-out: Activity; procedure, shortened: as §1
[12] = test system: U-251; assay: Cytotoxicity against human U251 cells assessed as cell growth at 10 uM after 48 hrs by sulforhodamine B assay relative to control; conditions: U-251, 48 h, read-out: Activity
[13] = test system: OVCAR-8; assay: Cytotoxicity against human OVCAR8 cells assessed as cell growth at 10 uM after 48 hrs by sulforhodamine B assay relative to control; conditions: OVCAR-8, 48 h, read-out: Activity; procedure, shortened: as §1
[14] = test system: KM12; assay: Cytotoxicity against human KM12 cells assessed as cell growth at 10 uM after 48 hrs by sulforhodamine B assay relative to control; conditions: KM12, 48 h, read-out: Activity; procedure, shortened: as §1
[15] = test system: HOP-92; assay: Cytotoxicity against human HOP92 cells assessed as cell growth at 10 uM after 48 hrs by sulforhodamine B assay relative to control; conditions: HOP-92, 48 h, read-out: Activity; procedure, shortened: as §1
[16] = test system: NCI-H23; assay: Cytotoxicity against human NCI-H23 cells assessed as cell growth at 10 uM after 48 hrs by sulforhodamine B assay relative to control; conditions: NCI-H23, 48 h, read-out: Activity; procedure, shortened: as §1
[17] = test system: UO-31; assay: Cytotoxicity against human UO31 cells assessed as cell growth at 10 uM after 48 hrs by sulforhodamine B assay relative to control; conditions: UO-31, 48 h, read-out: Activity
[18] = test system: CAKI-1; assay: Cytotoxicity against human Caki1 cells assessed as cell growth at 10 uM after 48 hrs by sulforhodamine B assay relative to control; conditions: CAKI-1, 48 h, read-out: Activity; procedure, shortened: as §1
[19] = test system: SK-MEL-5; assay: Cytotoxicity against human SK-MEL-5 cells assessed as cell growth at 10 uM after 48 hrs by sulforhodamine B assay relative to control; conditions: SK-MEL-5, 48 h, read-out: Activity; procedure, shortened: as §1
[20] = test system: MDA-MB-468; assay: Cytotoxicity against human MDA-MB-468 cells assessed as cell growth at 10 uM after 48 hrs by sulforhodamine B assay relative to control; conditions: MDA-MB-468, 48 h, read-out: Activity; procedure, shortened: as §1
[21] = test system: RPMI-8226; assay: Cytotoxicity against human RPMI8226 cells assessed as cell growth at 10 uM after 48 hrs by sulforhodamine B assay relative to control; conditions: RPMI-8226, 48 h, read-out: Activity; procedure, shortened: as §1
[22] = test system: OVCAR-5; assay: Cytotoxicity against human OVCAR5 cells assessed as cell growth at 10 uM after 48 hrs by sulforhodamine B assay relative to control; conditions: OVCAR-5, 48 h, read-out: Activity; procedure, shortened: as §1
[23] = test system: SK-MEL-2; assay: Cytotoxicity against human SK-MEL-2 cells assessed as cell growth at 10 uM after 48 hrs by sulforhodamine B assay relative to control; conditions: SK-MEL-2, 48 h, read-out: Activity; procedure, shortened: as §1

Row | Compound | growth at 10 µM [2] [%] | growth at 10 µM [3] [%] | growth at 10 µM [4] [%] | growth at 10 µM [6] [%] | growth at 10 µM [7] [%] | growth at 10 µM [8] [%] | growth at 10 µM [9] [%] | growth at 10 µM [10] [%] | growth at 10 µM [11] [%] | growth at 10 µM [12] [%] | growth at 10 µM [13] [%] | growth at 10 µM [14] [%] | growth at 10 µM [15] [%] | growth at 10 µM [16] [%] | growth at 10 µM [17] [%] | growth at 10 µM [18] [%] | growth at 10 µM [19] [%] | growth at 10 µM [20] [%] | growth at 10 µM [21] [%] | growth at 10 µM [22] [%] | also measured
1 | COc1cc(/C=C/c2cc(Br)c3c(c2)C[C@@H]2C(C)(C)[C@H](O)CC[C@@]2(C)O3)cc(O)c1C/C=C(\C)CCC=C(C)C | 105 | 81.5 | 87.6 | 110 | 96 | 126 | 107 | 104 | 113 | 86.3 | 108 | 97.3 | 127 | 103 | 91 | 107 | 99.3 | 110 | 75 | 105 | growth at 10 µM [1]: 113%; growth at 10 µM [5]: 115%; growth at 10 µM [23]: 112%
2 | COCc1cc(/C=C/c2cc(O)c(C/C=C(\C)CCC=C(C)C)c(OC)c2)cc2c1O[C@]1(C)CC[C@@H](O)C(C)(C)[C@H]1C2 | 92.7 | 72.2 | 79 | 108 | 69.8 | 130 | 118 | 103 | 127 | 83.6 | 103 | 123 | 108 | 100 | 98.4 | 118 | 108 | 116 | 65.9 | 114 | growth at 10 µM [23]: 109%
